ChEMBL document CHEMBL1765022, “Synthesis and biological evaluation of tetracyclic thienopyridones as antibacterial and antitumor agents” (Bioorg Med Chem, 2011)
Converted amounts (≈) assume the structure as drawn.

Assays:
Candida tropicalis = test: Antimicrobial activity against Candida tropicalis ATCC 1369 by broth dilution method; format: functional
In short: (§1)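 Fungi were tested by twofold serial broth dilution in Sabouraud Dextrose Broth. Inoculum was 1x10³ CFU/mL, with 48 h at 30 °C before MIC determination. Growth, DMSO solvent and sterility controls were included. Three replicates per organism, at least three independent experiments.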

Haemophilus influenzae = test: Antimicrobial activity against Haemophilus influenzae ATCC 19418 by broth dilution method; format: functional
In short: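 H. influenzae was grown in Haemophilus Test Medium using twofold serial broth dilution. […] Drug-free, DMSO-only and organism-free control tubes were included. Triplicates, with at least three independent experiments.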

Acinetobacter baumannii [1] = test: Antimicrobial activity against quinilone-pencillin-resistant Acinetobacter baumannii clinical isolate by broth dilution method; format: functional
Aspergillus niger = test: Antimicrobial activity against Aspergillus niger ATCC 6275 by broth dilution method; format: functional; in short: as §1
Priestia megaterium = test: Antimicrobial activity against Bacillus megaterium ATCC 19213 by broth dilution method; format: functional
In short: (§2)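 Twofold serial broth dilution in Mueller Hinton Broth. […] Growth (drug-free), DMSO solvent and organism-free sterility tubes were included. Three replicates per organism, at least three independent experiments.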

Pseudomonas aeruginosa = test: Antimicrobial activity against Pseudomonas aeruginosa ATCC 9027 by broth dilution method; format: functional; in short: as §2
[2] = Antimicrobial activity against Bacillus thuringiensis var.kurstaki BGSC 4D1 by broth dilution method; format: functional, Bacillus thuringiensis serovar kurstaki; in short: as §2
Escherichia coli [3] = test: Antimicrobial activity against quinilone-pencillin-resistant Escherichia coli clinical isolate by broth dilution method; format: functional
[4] = tested on: Staphylococcus epidermidis; test: Antimicrobial activity against quinilone-pencillin-resistant Staphylococcus epidermidis clinical isolate by broth dilution method; format: functional
Bacillus subtilis = test: Antimicrobial activity against Bacillus subtilis ATCC 6633 by broth dilution method; format: functional; in short: as §2
Staphylococcus aureus [5] = test: Antimicrobial activity against Staphylococcus aureus ATCC 6538 by broth dilution method; format: functional; in short: as §2
Saccharomyces cerevisiae = test: Antimicrobial activity against Saccharomyces cerevisiae ATCC 9763 by broth dilution method; format: functional; in short: as §1
Staphylococcus aureus [6] = test: Antimicrobial activity against quinilone-pencillin-resistant Staphylococcus aureus isolate SAR 4790 by broth dilution method; format: functional
In short: (§3)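 Twofold serial broth dilution in Mueller Hinton Broth. […] Drug-free tubes, DMSO-only tubes and organism-free tubes served as growth, solvent and sterility controls. Three replicates per organism, at least three independent experiments.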

Staphylococcus aureus [7] = test: Antimicrobial activity against quinilone-pencillin-resistant Staphylococcus aureus isolate SAR 72 by broth dilution method; format: functional; in short: as §3
Acinetobacter baumannii [8] = test: Antimicrobial activity against Acinetobacter baumannii ATCC 19606 by broth dilution method; format: functional; in short: as §2
Bacillus cereus = test: Antimicrobial activity against Bacillus cereus ATCC 11778 by broth dilution method; format: functional; in short: as §2
[9] = tested on: Staphylococcus epidermidis; test: Antimicrobial activity against Staphylococcus epidermidis ATCC 12228 by broth dilution method; format: functional; in short: as §2
NHDF = test: Antitumor activity against human NHDF cells after 72 hrs by MTT assay; format: functional, cell-based
In short: (§4)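 Cells were kept at 37 °C in 5% CO₂, in medium with 2 mM glutamine and 10% FBS; HuDe fibroblasts were grown in DMEM. Compounds were freshly dissolved in DMSO (final ≤0.1% v/v; controls received equal solvent) and applied at 0.1–20 µM for 72 h. Viability was read by MTT. IC₅₀ was extrapolated from Hill-fitted dose–response curves, from at least three independent experiments.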

A549 = test: Antitumor activity against human A549 cells after 72 hrs by MTT assay; format: functional, cell-based; details: A549, 72 h; in short: as §4
Escherichia coli [10] = test: Antimicrobial activity against Escherichia coli ATCC 8739 by broth dilution method; format: functional; in short: as §2
MCF7 = test: Antitumor activity against human MCF7 cells after 72 hrs by MTT assay; format: functional, cell-based; details: MCF7, 72 h; in short: as §4
[11] = Inhibition of Escherichia coli topoisomerase 4 assessed as decatenation of kDNA after 30 mins by electrophoresis
In short: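 E. coli topoisomerase IV decatenation of kinetoplast DNA was run in 40 mM HEPES-KOH pH 7.6 with 100 mM potassium glutamate, at varying compound amounts. Products were separated by agarose electrophoresis and quantified by gel documentation. IC₅₀ (µg/mL) is the concentration halving decatenation relative to drug-free enzyme control.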

[12] = Inhibition of Escherichia coli DNA gyrase assessed as reduction of DNA supercoiling activity using pBR322 DNA substrate after 30 mins by electrophoresis

SMILES	MIC (Candida tropicalis) [ng/mL]	MIC (Haemophilus influenzae) [ng/mL]	MIC (Acinetobacter baumannii [1]) [ng/mL]	MIC (Aspergillus niger) [ng/mL]	MIC (Priestia megaterium) [ng/mL]	MIC (Pseudomonas aeruginosa) [ng/mL]	MIC [2] [ng/mL]	MIC [4] [ng/mL]	MIC (Bacillus subtilis) [ng/mL]	MIC (Staphylococcus aureus [5]) [ng/mL]	MIC (Saccharomyces cerevisiae) [ng/mL]	MIC (Staphylococcus aureus [6]) [ng/mL]	MIC (Staphylococcus aureus [7]) [ng/mL]	MIC (Acinetobacter baumannii [8]) [ng/mL]	MIC (Bacillus cereus) [ng/mL]	MIC [9] [ng/mL]	IC50 (NHDF) [µM]	IC50 (A549) [µM]	MIC (Escherichia coli [10]) [ng/mL]	IC50 (MCF7) [µM]	also measured
C[C@H]1COc2c(N3CCN(C)CC3)c(F)cc3c(=O)c(C(=O)O)cn1c23.C[C@H]1COc2c(N3CCN(C)CC3)c(F)cc3c(=O)c(C(=O)O)cn1c23.O [LEVOFLOXACIN]	> 100000	150	> 100000	> 100000	30	300	70	> 100000	30	70	> 100000	100000	25000	150	150	150					MIC (Escherichia coli [3]): 25000 ng/mL
Cc1c2ccncc2c(C)c2c1[nH]c1ccccc12 [ELLIPTECINE]																	> 10				
O=C(O)c1cn(C2CC2)c2sc3c4ccc(F)cc4[nH]c3c2c1=O	> 100000	150 (≈ 0.438 µM)	> 100000	> 100000	0.015 (≈ 4.38e-05 µM)	> 100000	3 (≈ 0.00876 µM)	1500 (≈ 4.38 µM)	0.015 (≈ 4.38e-05 µM)	3 (≈ 0.00876 µM)	12000 (≈ 35.1 µM)	> 100000	700 (≈ 2.04 µM)	150 (≈ 0.438 µM)	7 (≈ 0.0204 µM)	30 (≈ 0.0876 µM)	> 10	2.7	50000 (≈ 146 µM)	1.9	MIC (Escherichia coli [3]): > 100000 ng/mL
O=C(O)c1cn(C2CC2)c2cc(N3CCNCC3)c(F)cc2c1=O [CIPROFLOXACIN]	> 100000	150 (≈ 0.453 µM)		> 100000	7 (≈ 0.0211 µM)	70 (≈ 0.211 µM)	30 (≈ 0.0905 µM)		30 (≈ 0.0905 µM)	300 (≈ 0.905 µM)	> 100000	> 100000	100000 (≈ 302 µM)	700 (≈ 2.11 µM)	300 (≈ 0.905 µM)	70 (≈ 0.211 µM)					IC50 [11]: 4600 ng/mL (≈ 13.9 µM); IC50 [12]: 340 ng/mL (≈ 1.03 µM)
CO/N=C1\CN(c2nc3c(cc2F)c(=O)c(C(=O)O)cn3C2CC2)CC1CN (configuration not stated) [GEMIFLOXACIN]	> 100000	15 (≈ 0.0385 µM)	100000 (≈ 257 µM)	> 100000	0.3 (≈ 0.00077 µM)	70 (≈ 0.18 µM)	15 (≈ 0.0385 µM)	50000 (≈ 128 µM)	7 (≈ 0.018 µM)	15 (≈ 0.0385 µM)	> 100000	50000 (≈ 128 µM)	6000 (≈ 15.4 µM)	300 (≈ 0.77 µM)	70 (≈ 0.18 µM)	15 (≈ 0.0385 µM)			15 (≈ 0.0385 µM)		MIC (Escherichia coli [3]): 50000 ng/mL (≈ 128 µM)
Clc1ccc(COC(Cn2ccnc2)c2ccc(Cl)cc2Cl)c(Cl)c1 (configuration not stated) [MICONAZOLE]	6000 (≈ 14.4 µM)			3000 (≈ 7.21 µM)							12000 (≈ 28.8 µM)										
COc1c(C)cc2c([nH]c3c2sc2c3c(=O)c(C(=O)O)cn2C2CC2)c1C	> 100000	6000 (≈ 15.7 µM)		> 100000	3000 (≈ 7.84 µM)	> 100000	1500 (≈ 3.92 µM)	3000 (≈ 7.84 µM)	3000 (≈ 7.84 µM)	6000 (≈ 15.7 µM)	> 100000	> 100000	3000 (≈ 7.84 µM)	> 100000	3000 (≈ 7.84 µM)	3000 (≈ 7.84 µM)	> 10	4.7	> 100000	2.5	
O=C(O)c1cn(C2CC2)c2sc3c4ccccc4[nH]c3c2c1=O	> 100000	30 (≈ 0.0925 µM)	> 100000	> 100000	0.015 (≈ 4.62e-05 µM)	> 100000	7 (≈ 0.0216 µM)	3000 (≈ 9.25 µM)	0.015 (≈ 4.62e-05 µM)	3 (≈ 0.00925 µM)	> 100000	> 100000	700 (≈ 2.16 µM)	70 (≈ 0.216 µM)	7 (≈ 0.0216 µM)	30 (≈ 0.0925 µM)	> 10	10	25000 (≈ 77.1 µM)	5.2	MIC (Escherichia coli [3]): > 100000 ng/mL; IC50 [11]: > 24000 ng/mL; IC50 [12]: 1000 ng/mL (≈ 3.08 µM)
COc1ccc2c(c1)[nH]c1c2sc2c1c(=O)c(C(=O)O)cn2C1CC1	> 100000	150 (≈ 0.423 µM)	> 100000	> 100000	0.03 (≈ 8.47e-05 µM)	> 100000	7 (≈ 0.0198 µM)	6000 (≈ 16.9 µM)	0.3 (≈ 0.000847 µM)	15 (≈ 0.0423 µM)	> 100000	> 100000	1500 (≈ 4.23 µM)	3000 (≈ 8.47 µM)	30 (≈ 0.0847 µM)	150 (≈ 0.423 µM)	> 10	2.6	> 100000	1.6	IC50 [11]: > 24000 ng/mL; IC50 [12]: 1100 ng/mL (≈ 3.1 µM)
COc1c(N2C[C@@H]3CCCN[C@@H]3C2)c(F)cc2c(=O)c(C(=O)O)cn(C3CC3)c12 [MOXIFLOXACIN]	> 100000	30 (≈ 0.0747 µM)		> 100000	3 (≈ 0.00747 µM)	700 (≈ 1.74 µM)	30 (≈ 0.0747 µM)		15 (≈ 0.0374 µM)	30 (≈ 0.0747 µM)	> 100000	50000 (≈ 125 µM)	12000 (≈ 29.9 µM)	150 (≈ 0.374 µM)	300 (≈ 0.747 µM)	70 (≈ 0.174 µM)			30 (≈ 0.0747 µM)		IC50 [11]: 5000 ng/mL (≈ 12.5 µM); IC50 [12]: 850 ng/mL (≈ 2.12 µM)
Cc1ccc2c(c1)[nH]c1c2sc2c1c(=O)c(C(=O)O)cn2C1CC1	> 100000	1500 (≈ 4.43 µM)	> 100000	> 100000	7 (≈ 0.0207 µM)	> 100000	150 (≈ 0.443 µM)	25000 (≈ 73.9 µM)	0.3 (≈ 0.000887 µM)	70 (≈ 0.207 µM)	> 100000	> 100000	12000 (≈ 35.5 µM)	700 (≈ 2.07 µM)	300 (≈ 0.887 µM)	300 (≈ 0.887 µM)	> 10	6.9	> 100000	2.8	
